As a reminder, the inhibition is the share of the control response that was lost under treatment. Usually IC50 stands for the concentration that gives 50% inhibition.

Series [1] concerns CHO. Briefly: Modulation of gamma secretase in CHO cells expressing human APP assessed as reduction in amyloid beta (1 to 42) level at 2 uM after 6 hrs by LC/MS/MS analysis relative to control. The format is cell-based. Further details: scale not given: the % may be the effect or the level left. The conditions noted are these: Cricetulus griseus. In outline: (§1)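 Cells were treated at 3 μM or 2 μM. Secreted Aβ peptides (Aβ37, 38, 39, 40, 42) were quantified by immunoprecipitation followed by LC/MS/MS. Changes are expressed relative to vehicle-treated cells.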

Series [2] concerns Mus musculus. Briefly: Antialzheimer activity in CD1 mouse assessed as reduction in amyloid beta 40 level at 50 mg/kg, po QD for 5 days at 8 hrs post-last dose relative to vehicle-treated control. Further details: scale not given: the % may be the effect or the level left.
The subject of series [3] is Mus musculus. As to the kind of experiment: Antialzheimer activity in CD1 mouse assessed as reduction in amyloid beta 38 level at 50 mg/kg, po QD for 5 days at 8 hrs post-last dose relative to vehicle-treated control. Further details: scale not given: the % may be the effect or the level left.
In series [4] the test system is CHO. Briefly: Modulation of gamma secretase in CHO cells expressing human APP assessed as increase in amyloid beta (1 to 37) level at 2 uM after 6 hrs by LC/MS/MS analysis relative to control. The format is cell-based. The conditions noted are these: Cricetulus griseus. An outline of the steps:
as §1

Series [5] deals with Mus musculus. Briefly: Antialzheimer activity in CD1 mouse assessed as reduction in amyloid beta 40 level at 10 mg/kg, po QD for 5 days at 8 hrs post-last dose relative to vehicle-treated control. Further details: scale not given: the % may be the effect or the level left.
Series [6] relates to Mus musculus. As to the kind of experiment: Antialzheimer activity in CD1 mouse assessed as reduction in amyloid beta 38 level at 30 mg/kg, po at 6 hrs relative to vehicle-treated control. Further details: scale not given: the % may be the effect or the level left. The format is functional. In outline:
(§2)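 CD-1 mice received a single IP or PO dose (n = 12 per group) and were sampled at 6 h. Plasma and brain drug concentrations were measured in μM. Aβ42, Aβ40 and Aβ38 in brain homogenate are expressed as percent lowering versus vehicle. Statistical significance was assessed against vehicle.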

Series [7] has as its system Mus musculus. Briefly: Antialzheimer activity in CD1 mouse assessed as reduction in amyloid beta 42 level at 10 mg/kg, po QD for 5 days at 8 hrs post-last dose relative to vehicle-treated control. Further details: scale not given: the % may be the effect or the level left.
For a further series, the system named is SUP-T1. As to the kind of experiment: Inhibition of notch-mediated NICD release in human SUP-T1 cells at 4 uM after 18 hrs by immunoblotting assay. The format is cell-based. In general terms: In western blotting, separated proteins are transferred to a membrane and probed.
The subject of series [8] is Mus musculus. As to the kind of experiment: Antialzheimer activity in CD1 mouse assessed as reduction in amyloid beta 40 level at 100 mg/kg, po at 6 hrs relative to vehicle-treated control. The format is functional. More on the design: scale not given: the % may be the effect or the level left. An outline of the steps: as §2
The test system of series [9] is Mus musculus. Briefly: Antialzheimer activity in CD1 mouse assessed as reduction in amyloid beta 38 level at 10 mg/kg, po QD for 5 days at 8 hrs post-last dose relative to vehicle-treated control. Further details: scale not given: the % may be the effect or the level left.
Series [10] deals with CHO. As to the kind of experiment: Modulation of gamma secretase in CHO cells expressing human APP assessed as reduction amyloid beta (1 to 38) level at 2 uM after 6 hrs by LC/MS/MS analysis relative to control. The format is cell-based. Further details: scale not given: the % may be the effect or the level left. The conditions noted are these: Cricetulus griseus. An outline of the steps: as §1

For series [11], the system named is Mus musculus. Briefly: Antialzheimer activity in CD1 mouse assessed as reduction in amyloid beta 42 level at 30 mg/kg, po at 6 hrs relative to vehicle-treated control. More on the design: scale not given: the % may be the effect or the level left. The format is functional. An outline of the steps: as §2
Series [12] can be described thus: Modulation of gamma secretase in CHO-2B7 cells assessed as reduction in amyloid beta 42 level after 5 hrs by MSD ELISA. The format is cell-based. The conditions noted are these: Cricetulus griseus, CHO-2B7, 5 h. In general terms: An ELISA detects its analyte on a solid surface through an enzyme-linked reagent.
For series [13], the system named is Mus musculus. As to the kind of experiment: Antialzheimer activity in CD1 mouse assessed as reduction in amyloid beta 42 level at 100 mg/kg, po at 6 hrs relative to vehicle-treated control. The format is functional. Further details: scale not given: the % may be the effect or the level left. An outline of the steps: as §2
Series [14] in a line: Inhibition of gamma secretase in CHO-2B7 cells assessed as reduction in total amyloid beta level after 5 hrs by MSD ELISA. The format is cell-based. The conditions noted are these: Cricetulus griseus, CHO-2B7, 5 h.
The subject of series [15] is Mus musculus. As to the kind of experiment: Antialzheimer activity in CD1 mouse assessed as reduction in amyloid beta 40 level at 30 mg/kg, po at 6 hrs relative to vehicle-treated control. The format is functional. Further details: scale not given: the % may be the effect or the level left. In outline:
as §2

Series [16] has as its system CHO. As to the kind of experiment: Modulation of gamma secretase in CHO cells expressing human APP assessed as increase in amyloid beta (1 to 39) level at 2 uM after 6 hrs by LC/MS/MS analysis relative to control. The format is cell-based. The following applies: Cricetulus griseus. An outline of the steps: as §1
Series [17] deals with CHO. Briefly: Modulation of gamma secretase in CHO cells expressing human APP assessed as amyloid beta (1 to 40) level at 2 uM after 6 hrs by LC/MS/MS analysis (reference value: 10.2 ng). The format is cell-based. The conditions noted are these: Cricetulus griseus. In outline: as §1
A short description of series [18]: Modulation of gamma secretase in CHO-2B7 cells assessed as reduction in amyloid beta 40 level after 5 hrs by MSD ELISA. The following applies: Cricetulus griseus, CHO-2B7, 5 h. The format is cell-based.
Series [19] is described as follows: Modulation of gamma secretase in CHO-2B7 cells assessed as reduction in amyloid beta 38 level after 5 hrs by MSD ELISA. The format is cell-based. The conditions noted are these: Cricetulus griseus, CHO-2B7, 5 h.
For series [20], the system named is Mus musculus. Briefly: Antialzheimer activity in CD1 mouse assessed as reduction in amyloid beta 38 level at 100 mg/kg, po at 6 hrs relative to vehicle-treated control. The format is functional. Further details: scale not given: the % may be the effect or the level left. In outline:
as §2

Series [21] deals with Liver microsomes. As to the kind of experiment: Metabolic stability in human liver microsomes at 1 uM after 60 mins by LC/MS/MS analysis. The conditions noted are these: 1 h. (Liver microsomes are a subcellular fraction often used to study metabolism.)
The nature of series [22]: Plasma concentration in CD1 mouse at 1 mg/kg, iv at 2 hrs. Further details: dose 1 mg/kg, route intravenous. The format is ADME, organism-based. In outline:
(§3)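 Screen of CNS penetration: CD-1 mice were dosed IV and plasma and brain concentrations were measured. Brain-to-plasma ratio was calculated, mostly at 6 h post dose, with one compound sampled at 2 h.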

Series [23] can be described thus: Drug uptake in CD1 mouse brain at 1 mg/kg, iv at 2 hrs. The format is ADME, organism-based. More on the design: dose 1 mg/kg, route intravenous. The conditions noted are these: read-out: Drug uptake. In outline:
as §3

A short description of series [24]: Ratio of drug uptake in brain to plasma in CD1 mouse at 1 mg/kg, iv at 2 hrs. The format is ADME, organism-based. Further details: dose 1 mg/kg, route intravenous. The conditions noted are these: brain and plasma, read-out: BPR. In outline:
as §3

In series [25] the test system is Liver microsomes. Briefly: Metabolic stability in human liver microsomes assessed as compound remaining at 1 uM at 60 mins by LC/MS/MS analysis in absence of NADPH. The format is ADME, Microsome. The conditions noted are these: microsomes, 1 h, 1 µM. An outline of the steps: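 Human liver microsomes were run without NADPH as a qualitative read of susceptibility to enzymatic hydrolysis. The read-out was percent parent remaining at 60 min.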

As for `CCO[C@@H]([C@H]1C[C@@H](C)[C@H]2[C@H](O1)[C@H](O)[C@@]1(C)[C@@H]3CC[C@H]4C(C)(C)[C@@H](O[C@H]5CN(C6CN(C)C6)CCO5)CC[C@@]45C[C@@]35CC[C@]21C)C(C)(C)O`, the Activity in the series on CHO [1] is 83%; in the series on Mus musculus [2], 10%; in the series with Mus musculus [3] it was 38%; with CHO [4], 380%; in the series with Mus musculus [5], 7%; in the series with Mus musculus [6], 16%. Also, the Activity came out at 9% in the series on Mus musculus [7]; 15% with Mus musculus [8]; 13% with Mus musculus [9]; 33% with CHO [10]; 16% in the series with Mus musculus [11]; 26% in the series on Mus musculus [13]. Besides, the Activity in the series on Mus musculus [15] stood at 9%; in the series with CHO [16] it was 530%; in the series on CHO [17], 11.4 ng; with Mus musculus [20], 31%. For the same compound, in the series with SUP-T1, the inhibition is 0%. Moreover, the IC50 in [12] came to 0.1 µM; in series [14], 14 µM; in [18], 2.1 µM; in series [19] it was 0.16 µM.
Consider `CC(C)[C@@H](OC(=O)N1CCC1)[C@H]1C[C@@H](C)[C@H]2[C@H](O1)[C@H](O)[C@@]1(C)[C@@H]3CC[C@H]4C(C)(C)[C@@H](O[C@H]5CNCCO5)CC[C@@]45C[C@@]35CC[C@]21C`, for which the values for the Stability entry in the series with Liver microsomes [21] and in the series with Liver microsomes [25] were “Stable” and 123%, respectively. The concentration at 2 h is 326 nM in series [22] and 30 nM in series [23]. Also, the Kp at 2 h in series [24] is 0.09. The 50% inhibitory concentration (IC50) came to 0.26 µM in [12] and 7.9 µM in series [18].

The values are drawn from ChEMBL document CHEMBL2203235, “Optimization of a natural product-based class of γ-secretase modulators” (J Med Chem, 2012).
